“Also recorded” adds a separate entry of the source.
Experiments:
human CXCR4 = assay: SDF-1α-induced phosphorylation of Akt and Erk in CXCR4-transfected CHO cells; format: cell-based; settings: SDF-1α 12.5 nM
Summary of the method: (§1)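 CHO cells were stably transfected with pcDNA3-hCXCR4 or pcDNA3-hCXCR7, selected in G418 (1.2 mg/mL) and single-cell cloned; the CXCR4 line was also FACS-sorted. After SDF-1α exposure, cells were lysed 30 min on ice (Tris/NaCl/EGTA/deoxycholate/Triton/SDS, pH 7.2, plus phosphatase/protease inhibitors). Blots: BCA-matched protein, 8% SDS-PAGE, nitrocellulose, primary antibodies overnight at 4°C, HRP secondary 1 h at room temperature, chemiluminescent detection.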

CXCR7 [1] = assay: SDF-1α-induced phosphorylation of Akt and Erk in CXCR7-transfected CHO cells; format: cell-based, human; settings: Western blotting; for effect on SDF-1α-induced Akt phosphorylation: peptides with SDF-1α
Summary of the method: as §1

wild-type CHO cells = assay: SDF-1α-induced phosphorylation of Akt in wild-type CHO cells; format: cell-based, Chinese hamster; settings: SDF-1α 12.5 nM, Western blotting
Summary of the method: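 Untransfected CHO cells were treated with SDF-1α (12.5 nM), then lysed 30 min on ice in pH 7.2 Tris/NaCl/EGTA/deoxycholate/Triton/SDS buffer with phosphatase/protease inhibitors. Lysates were cleared at 17,000 g, 15 min, 4°C. BCA-matched protein ran on 8% SDS-PAGE onto nitrocellulose, blocked with milk or BSA in TBST. Probing: primary overnight at 4°C, HRP secondary 1 h at room temperature, chemiluminescence.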

CXCR7 [2] = settings: cited from earlier work
HSCs = settings: clinical studies; cited from earlier work
C3H/HeJ mice = assay: Mobilization of hematopoietic progenitor cells to the blood; format: in vivo, mouse; settings: subcutaneous, 1 h; for mobilization of BFU-E from the bone marrow to the blood / mobilization of CFU-GEMM from the bone marrow to the blood / mobilization of CFU-GM from the bone marrow to the blood: 7-day culture in MethoCult GF M3434; for mobilization of HPCs from the bone marrow to the peripheral blood: vs vehicle control (P < 0.01), monovalent peptide 37.5 and 150 mg/kg, bivalent peptide 57.5 and 230 mg/kg, mean of at least three independent experiments
Summary of the method: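 C3H/HeJ mice received vehicle or peptide subcutaneously. After 1 h, peripheral blood was drawn into heparin-treated tubes and red cells were lysed with ammonium chloride. Cells were grown in MethoCult GF M3434 for 7 days in humidified 5% CO2. CFU-GM, BFU-E and CFU-GEMM colonies were counted.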

[3] = tested on: CXCR4-dependent HIV-1 strains; settings: cited from earlier work
CXCR4 = settings: HEK293 cells that stably expressed CXCR4; cited from earlier work
[4] = SDF-1α 12.5 nM, 5, 15, 30, 45, 60 minutes

Row | Molecule | effect on SDF-1α-induced Akt phosphorylation (CXCR7 [1]) | mobilization of BFU-E from the bone marrow to the blood (C3H/HeJ mice) | mobilization of CFU-GEMM from the bone marrow to the blood (C3H/HeJ mice) | mobilization of CFU-GM from the bone marrow to the blood (C3H/HeJ mice) | mobilization of HPCs from the bone marrow to the peripheral blood (C3H/HeJ mice) | anti-HIV entry activity [3] | also measured
1 | SDF-1α: specific ligand of CXCR4 |  |  |  |  |  |  | induction of phosphorylation of Akt (human CXCR4; Western blotting): induced the phosphorylation of Akt and Erk significantly; induction of phosphorylation of Erk (human CXCR4; Western blotting): induced the phosphorylation of Akt and Erk significantly; induction of Akt phosphorylation (CXCR7 [1]; [4]): only Akt phosphorylation was observed consistently from 5 to 60 minutes; also recorded: only weak phosphorylation of Akt; induction of Erk phosphorylation (CXCR7 [1]; [4]): no phosphorylation changes were observed for Erk; induction of Akt phosphorylation (wild-type CHO cells): no changes in Akt phosphorylation; affinity for CXCR7 compared with CXCR4 (CXCR7 [2]): higher
2 | c1cc(CN2CCCNCCNCCCNCC2)ccc1CN1CCCNCCNCCCNCC1 [AMD3100] |  |  |  |  |  |  | mobilization of HSCs to the peripheral blood (HSCs): rapid mobilization of HSCs to the peripheral blood
3 | LGASWHRPDKCCLGYQKRPLP [DV1] | slight effect; also recorded: little or no effect | strongly induced rapid mobilization | strongly induced rapid mobilization | strongly induced rapid mobilization | strong mobilization of HPCs | anti-HIV entry activity | effect on SDF-1α-induced Akt phosphorylation (CXCR7 [1]; listed as DV-1): little inhibitory effects
4 | LGASWHRPDKCCLGYQKRPLPQVL LSSWYPTSQLCSKPGVIFLTKRGRQ VCADKSKDWVKKLMQQLPVTAR [vMIP-II] |  |  |  |  |  |  | inhibition of HIV-1 entry ([3]; vMIP-II binding to CXCR4 or CCR5): inhibitory effect on HIV-1 entry
5 | LGASWHRPDKCCLGYQKRPLPK [HC4319] | little inhibitory effects; also recorded: little or no effect | strongly induced rapid mobilization | strongly induced rapid mobilization | strongly induced rapid mobilization | strong mobilization of HPCs |  | inhibitory effect on phosphorylation of Akt compared with DV1 (human CXCR4; 30 μM, bivalent vs monovalent): more potent inhibitory effect; inhibitory effect on phosphorylation of Erk compared with DV1 (human CXCR4; 30 μM, bivalent vs monovalent): more potent inhibitory effect; CXCR4 binding potency compared with the monomeric counterparts DV1 and DV3 (CXCR4): much more potent
6 | LGASWHRPDK [DV3] |  |  |  |  |  | anti-HIV entry activity | 

Source: article PMC6434473 (Cell Transplantation, 2018)
